A selection: hits, their analogues and other compounds. The true share with any hit is near 1.8%.
CHRM5 antagonist = CHRM5 antagonism in calcium assay; P08912; CHO-hM5 cells, Fluo-8 calcium fluorescence, ACh EC80; actives 0.59% (n = 360,000); inhibition, % at 3 µM;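 active = inhibition above a per-plate cutoff, the mean of that plate's test compounds plus 3 SD, cut at about 27% in these data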;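 note: 0% = acetylcholine EC80 with DMSO and 100% = DMSO without agonist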
M4 ag = agonists of human muscarinic M4 receptor (CHRM4); P08173; CHO-K1 hM4/Gqi5, Fluo-8 calcium fluorescence; vehicle 0%, full acetylcholine response 100%; activation, % at 3 µM; actives 0.14% (n = 360,000); AID 624127;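 active = activation above the run mean over all test wells plus 3 SD, cut at about 32% in these data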;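 note: peak over basal fluorescence ratio per well then scaled between controls; 0% = DMSO wells and 100% = acetylcholine at EC100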
Target sequence (P08173 whole entry, looked up): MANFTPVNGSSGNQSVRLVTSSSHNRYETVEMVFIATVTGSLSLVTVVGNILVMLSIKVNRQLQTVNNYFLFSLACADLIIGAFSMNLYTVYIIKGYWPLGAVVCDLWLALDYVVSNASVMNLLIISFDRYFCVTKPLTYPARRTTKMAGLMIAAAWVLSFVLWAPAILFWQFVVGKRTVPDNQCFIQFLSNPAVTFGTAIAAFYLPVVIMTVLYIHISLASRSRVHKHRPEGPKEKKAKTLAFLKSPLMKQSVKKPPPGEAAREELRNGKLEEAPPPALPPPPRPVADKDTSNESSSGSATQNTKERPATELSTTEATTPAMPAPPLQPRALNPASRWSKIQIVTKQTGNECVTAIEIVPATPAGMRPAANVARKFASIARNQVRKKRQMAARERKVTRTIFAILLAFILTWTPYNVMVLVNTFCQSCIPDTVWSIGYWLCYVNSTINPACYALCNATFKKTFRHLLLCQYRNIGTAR
M4 antag = blocks acetylcholine activation of human M4 receptor. P08173. CHO-hM4 cells, ACh EC80, Fluo-8 calcium fluorescence. inhibition, % at 3 µM. actives 0.73% (n = 360,000). AID 624125;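 active = inhibition above its plate's cutoff, the mean inhibition of sample wells plus 3 SD, cut at about 27% in these data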;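 note: 0% = acetylcholine EC80 with DMSO and 100% = DMSO without agonist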
CHRM5 agonist = CHRM5 agonism in calcium assay | AID 624037 | actives 0.19% (n = 360,000) | activation, % at 3 µM | CHO-K1 hM5 cells, Fluo-8 calcium fluorescence; 0% DMSO wells, 100% maximal acetylcholine response | P08912;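 active = activation above the run's mean over test compounds plus 3 SD, cut at about 23% in these data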;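 note: signal is peak over basal fluorescence ratio across the kinetic read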
CHRM4 PAM = positive allosteric modulators of human muscarinic M4 receptor; P08173; CHO-K1 hM4/Gqi5, Fluo-8 calcium fluorescence, ACh EC20; 0% = ACh EC20, 100% = maximal ACh; activation, % at 3 µM; actives 0.4% (n = 360,000); AID 624126;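 active = activation above its plate's cutoff, the mean activation of sample wells plus 3 SD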
CHRM5 PAM = potentiates acetylcholine response at human M5 receptor | CHO-K1 hM5, Fluo-8 calcium, ACh EC20 PAM; 0% = ACh EC20, 100% = ACh EC100 | activation, % at 3 µM | actives 0.3% (n = 360,000);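 active = activation above the run cutoff, the mean activation of all test compounds plus 3 SD, cut at about 18% in these data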
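Measured by: Fluo-8 calcium fluorescence; material: human M5 receptor in CHO-K1 cells; schedule: Post-acetylcholine fluorescence recording 140 s; benchmarks: low control EC20 acetylcholine (0%), high control EC100 acetylcholine (100%); read-out: Max/basal fluorescence ratio as % of EC20–EC100 ACh window; compound: single dose, 3 µM nominal final test concentration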
Active calls of the source: *; ! = a repeat was not active.

SMILES	CHRM5 antagonist	M4 ag	M4 antag	CHRM5 agonist	CHRM4 PAM	CHRM5 PAM
COc1cc(NC(=S)NCc2cccnc2)cc(OC)c1	-5.5	0.6	-0.3	-0.6	-6.5	-1.1
CC(C)(C)Cc1c(-c2ccccc2)nc2ccc(Cl)cn12	2.6	-0.2	1.4	-1.8	-6.3	-9.0
Cc1cccc(Nc2nc(-c3c(C)nc4ccccn34)cs2)c1	34.8*	19.5	31.3*	2.5	-11.2	-20.7
O=C(c1cccc(NS(=O)(=O)c2ccc(F)c(F)c2)c1)N1CCN(C(c2ccccc2)c2ccccc2)CC1	8.6	1.9	-8.7	-1.8	31.0*	-4.5
O=C(CNC(=O)c1ccco1)NCC(=O)OCc1cccc(Cl)c1	-8.8	1.1	4.6	-0.4	43.6*	4.9
Cc1occc1C(=O)N(Cc1nc(-c2ccccc2)no1)C(C)C	-16.4	1.1	-4.6	-4.8	2.7	6.7
COc1ccc(C2CC(=O)C(C=NCCO)=C(O)C2)cc1OC (stereo not given)	-7.8	1.1	3.7	1.0	13.3	4.5
CN(C)c1ccc(/C=C/c2ccc3c4ccccc4ccc3[n+]2-c2ccccc2)cc1	43.2*	18.5	40.3*	-1.2	-22.5	-27.6
CCCc1nc2c(Cl)cc(C(F)(F)F)cn2c1Cc1ccc(OC)cc1C	-2.9	-2.4	11.0	-1.1	-5.8	-5.1
Cc1ccc2nc3n(c(=O)c2c1)-c1ncccc1C(=O)NC3Cc1ccc(O)cc1 (stereo not given)	1.8	1.6	-5.2	0.4	5.4	2.8
Cc1ccc(S(=O)(=O)Nc2ccc3c(c2)C(=O)N([C@H](C)CO)C[C@H](C)[C@@H](CN(C)Cc2ccccc2)O3)cc1	-5.4	-0.3	-7.8	3.9	-3.1	11.1
CC1(Oc2ccc(Cl)cc2)CCN(Cc2ccc(-c3ccccn3)cc2)C1 (stereo not given)	4.0	2.3	6.6	-2.3	-12.0	-7.0
COc1cccc(NC(=O)Nc2ccc(C(C)(C)C)cc2)c1	34.8*	12.7	18.9	4.4	-18.0	-20.3
Cc1nc2scc(C)n2c(=O)c1S(=O)(=O)NCC1CCN(Cc2ccc(Cl)cc2)CC1	2.8	1.1	64.8*	-8.2	-13.8	-2.3
CC(OC(=O)CSc1ccc([N+](=O)[O-])cc1)C(=O)NC1CC1 (stereo not given)	4.4	1.3	3.5	5.2	-4.5	-4.6
Nc1nonc1-n1nnc(C(=O)N/N=C/c2ccccc2Cl)c1CN1CCOCC1	7.1	0.1	-5.9	-6.6	16.4*	-2.3
CCOC(=O)C1CCCN(C2=NC(=O)/C(=C/c3ccc(N(C)C)cc3)S2)C1 (stereo not given)	6.8	41.4*	-4.7	11.4	-8.5	-6.8
O=C(c1ccc(CSc2nc3ccncc3[nH]2)cc1)N1CCN(c2cccc(Cl)c2)CC1	35.5*	19.1	10.3	5.9	-12.0	-19.4
CCN(CC)CCCNC(=O)C1c2ccccc2Oc2ccccc21	27.6*	1.1	15.8	-12.5	-12.3	-35.2
CCN(CC)CC(O)CNc1ccnc2c(Cl)ccc(Cl)c12 (stereo not given)	14.8	0.2	0.4	-2.4	-2.8	0.6
Fc1ccc(C2=CC(c3ccc(Br)o3)n3ncnc3N2)cc1 (stereo not given)	-0.3	2.9	1.8	2.9	-6.8	-6.1

Screening results deposited in PubChem BioAssay by The Scripps Research Institute Molecular Screening Center.
